# In the library only some 4.6% were active in any assay of this set; here they are far more common.
# TAAR1 antag = human TAAR1 antagonism; CHO RD-HGA16 TAAR1, Fluo-8 calcium fluorescence, antagonist; inhibition, % at 3 µM; hit rate 1.5% among 360,000;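 active = inhibition above a per-plate cutoff, the mean inhibition of test compounds on that plate plus 3 SD, cut at about 49% in these data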;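 also: 0% = DMSO plus EC80 beta-PEA response and 100% = DMSO alone without agonist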
#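 System: RD-HGA16 CHO cells with stable hTAAR1 and Gα16 | Probe or stimulus: EC80 β-phenethylamine stimulus | Dosing: 3 µM, single point | Times: Dye loading 75 min at 37 °C, then 30 min room temperature | Measured by: Fluo-8 calcium-sensitive fluorescence | Read-out basis: % inhibition of agonist calcium response | Replicates: n of 1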
# TAAR1 agonist = human TAAR1 agonism | CHO RD-HGA16 TAAR1, Fluo-8 calcium fluorescence; vehicle wells 0%, saturating PEA agonist 100% | Q96RJ0 | hit rate 0.99% among 360,000 | activation, % at 3 µM;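 active = activation above the mean activation of all test compounds in the run plus 3 SD, cut at about 38% in these data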
#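 test system = CHO RD-HGA16 cells carrying human TAAR1 plus Gα16 | schedule = 17-24 h seeding, 75 min 37 °C dye, 30 min RT | compound dosing = 3 µM single concentration | control set = DMSO and PEA EC100 | replicates = n 1 | signal = Fluo-8 fluorescence, 5 s baseline then 140 s kinetic read | measure = percent activation vs PEA EC100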
# CHO parental Ca = signal in parental CHO cells, OX1R antagonist counter-screen; parental CHO-K1, ATP-induced calcium, Fluo-8 fluorescence; inhibition, % at 5.6 µM; hit rate 0.63% among 330,000; AID 463079;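 active = inhibition above that plate's mean sample inhibition plus 3 SD, cut at about 26% in these data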;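 also: 0% = ATP-challenged DMSO wells and 100% = DMSO wells without ATP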
#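 test system = CHO parental line | reagent = ATP stimulus | measured by = intracellular calcium via Fluo-8 no-wash fluorescent dye | control set = ATP and no-ATP DMSO wells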
# OX1R antag-1 = antagonists of human orexin 1 receptor. O43613. CHO/OX1R cells, Fluo-8 calcium fluorescence, orexin A. inhibition, % at 5 µM. hit rate 0.43% among 330,000;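 active = inhibition above its plate's threshold, mean inhibition of all tested compounds on the plate plus 3 SD, cut at about 37% in these data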;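 also: 0% = orexin A challenge wells and 100% = SB-334867-A antagonist wells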
# Target sequence (O43613 whole entry, looked up): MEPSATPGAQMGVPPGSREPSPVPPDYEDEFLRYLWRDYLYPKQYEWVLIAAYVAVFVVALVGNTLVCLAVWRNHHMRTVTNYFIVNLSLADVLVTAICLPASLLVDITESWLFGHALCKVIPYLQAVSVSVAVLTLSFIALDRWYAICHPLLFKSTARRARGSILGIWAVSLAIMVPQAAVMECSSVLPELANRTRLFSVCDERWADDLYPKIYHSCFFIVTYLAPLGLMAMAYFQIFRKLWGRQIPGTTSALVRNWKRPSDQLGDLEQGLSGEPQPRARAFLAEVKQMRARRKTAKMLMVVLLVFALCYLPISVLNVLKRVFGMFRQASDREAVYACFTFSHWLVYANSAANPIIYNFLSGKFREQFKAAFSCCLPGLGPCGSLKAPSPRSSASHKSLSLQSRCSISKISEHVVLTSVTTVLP
# OX1R antag-2 = OX1R (human) antagonism; hit rate 1.8% among 330,000; inhibition, % at 6.6 µM; O43613; OX1R-expressing cells, FRET antagonist read-out; in the data active = inhibition mostly above about 38%, no sharp cut-off; inactive = mostly below about 40%;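 also: 0% = agonist challenge alone and 100% = reference antagonist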
# GPR7 antag = antagonists of human GPR7 (neuropeptides B/W receptor 1). AID 1861. inhibition, % at 4.4 µM. GPR7-expressing cells, fluorescence antagonist assay. hit rate 1.1% among 290,000. P48145; in the data active = inhibition above about 16%, passing the limit was not always enough;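 also: cells stimulated with the agonist NPW; 0% = agonist with vehicle and 100% = vehicle without agonist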
# OX1R Ca confirm = OX1R (human) antagonism, confirmed; shares compounds with OX1R antag-1; CHO/OX1R cells, orexin A calcium Fluo-8 fluorescence; inhibition, % at 5 µM; hit rate 38% among 1,100; in the data active = inhibition above about 29%;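 also: 0% = agonist challenge alone and 100% = reference antagonist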
# CHO Ca counter = counter-screen: parental CHO calcium response change, triplicate; shares compounds with OX1R antag-1; parental CHO-K1, ATP-induced calcium, Fluo-8 fluorescence; inhibition, % at 5.6 µM; hit rate 9.3% among 1,100; AID 492965;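 active = inhibition above a per-plate limit, the mean inhibition of that plate's test compounds plus 3 SD, cut at about 25% in these data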;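 also: 0% = ATP challenge with DMSO and 100% = DMSO without ATP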
# Starred values were filed as active, the others as inactive; / = no result shown.
SMILES,TAAR1 antag,TAAR1 agonist,CHO parental Ca,OX1R antag-1,OX1R antag-2,GPR7 antag,OX1R Ca confirm,CHO Ca counter
CC(NCC(=O)Nc1cc(S(=O)(=O)N2CCCCCC2)ccc1Cl)c1ccccc1 (configuration not stated),13,3,22,27,24,-22,28,26*
CCC(C(=O)Nc1ccncc1)c1ccccc1 (configuration not stated),-2,6,-2,2,16,-11,/,/
OC(c1ccc(F)c(F)c1)c1nc(-c2cnc3ccccc3c2)cs1 (configuration not stated),27,10,/,/,/,/,/,/
CCOC(=O)N1CCC(NC(=O)c2ccc3c(c2)sc2nc(-c4cccc(OC)c4)cn23)CC1,/,/,/,/,/,-10,/,/
CC(CCn1cccn1)NC(=O)c1cc(COc2ccc(F)cc2F)on1 (configuration not stated),-4,13,-10,-31,8,6,/,/
Cc1cc(NC(=O)CSc2nnc(-c3ccc(O)cc3)o2)no1,-9,-1,13,-1,22,-14,/,/
O=C(C(=O)N1CCC(CNS(=O)(=O)c2ccc(F)cc2)CC1)c1cccs1,-7,4,/,/,/,/,/,/
COc1cc(NCCCn2cnc(C(=O)Nc3ccc(C)c(C)c3)n2)cc(OC)c1OC,-9,2,/,/,/,/,/,/
COc1ccc(-c2ccc(C(=O)Nc3ccc(Cl)cc3)c3occc23)c(C)c1,5,1,/,/,/,/,/,/
COC(=O)c1cccc(NC(=S)NCc2ccc(Cl)cc2)c1,42,30,11,31,9,5,27,5
CC(C)Cn1c(SCC(=O)NC2CC2)nc2ccccc21,5,-1,/,/,/,/,/,/
COc1ccc(CN([C@H](CO)CC(C)C)S(=O)(=O)N(Cc2ccccc2)[C@H](CO)CC(C)C)cc1,40,13,29,67*,14,/,4,-13
COC(=O)[C@@H](CC(C)C)NS(=O)(=O)N(Cc1ccccc1)[C@@H](CC(C)C)C(=O)OC,50*,9,-5,47,23,/,3,-19
COC(=O)c1ccc2c(c1)C(C)(C)C(/C=C/c1ccccc1O)=[N+]2C,36,24,21,33,31,15,57*,46*
CC(=O)c1c(O)cc(O)cc1CC(=O)O,-8,2,-11,-7,1,-12,/,/
COc1ccc(NC(=O)C2(C)CCCN(C(C)C)C2)cc1OC (configuration not stated),-5,1,/,/,/,/,/,/
O=C(c1[nH]c(C(F)(F)F)nc1-c1ccccc1)N1CCCN(Cc2ccc(F)cc2)CC1,-15,3,/,/,/,/,/,/
COc1ccc(S(=O)(=O)N(C)C[C@@H]2OCc3cn(nn3)CCCC(=O)N([C@@H](C)CO)C[C@H]2C)cc1,7,0,/,/,/,/,/,/
COc1nc(N(c2ccccc2)c2ccccc2)nc(-n2ccnc2)n1,47,13,11,45*,73,14,43*,2
COC(=O)c1cc(Nc2cc(C)c3ccc(O)cc3n2)cc(C(=O)OC)c1,23,2,8,-4,16,-4,/,/
Cc1cccc(NC(=O)C2CCCN2C(=O)Oc2ccccc2)c1C (configuration not stated),1,0,-1,34,0,-5,-4,-1
Cc1cccn2cc(-c3ccc4c(c3)NC(=O)CO4)nc12,-3,0,-10,-7,36,-6,/,/
CCN1C/C(=C/c2ccc(N3CCOCC3)cc2)C(=O)/C(=C/c2ccc(N3CCOCC3)cc2)C1,40,25,34,46,31,-16,34*,34*
COc1ccc(CCNC(=O)C2CCCCC2C(=O)O)cc1OC (configuration not stated),/,/,0,1,6,24,/,/

# Bioassay records as filed in PubChem.
